ChEMBL document CHEMBL4715831, “Design and synthesis of 2-((1H-indol-3-yl)thio)-N-phenyl-acetamides as novel dual inhibitors of respiratory syncytial virus and influenza virus A” (Eur J Med Chem, 2020)

Assays:
Influenza A virus [1] = test: Antiviral activity against Influenza A virus A/WSN/33(H1N1) infected in HEK293T cells assessed as relative fluorescence intensity at 20 uM pretreated for 2 hrs followed by viral infection and measured after 24 hrs by Gaussia luciferase reporter gene method; type: functional, A/WSN/1933(H1N1); details: time 26 hrs
Outline: (§1)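 Time-of-addition assay: compound at 20 μM added before infection or at infection (0 h) in HEK293T-Gluc cells infected with A/WSN/33 (H1N1). Supernatant Gaussia luciferase measured after 24 h with coelenterazine-h. Values normalized to the DMSO control, set as 100%; ribavirin positive control. Mean ± SD, three independent experiments.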

Influenza A virus [2] = test: Antiviral activity against Influenza A virus A/WSN/33(H1N1) infected in HEK293T cells assessed as relative fluorescence intensity at 20 uM measured after 24 hrs by Gaussia luciferase reporter gene method; type: functional, A/WSN/1933(H1N1); outline: as §1
[3] = Safety index, ratio of CC50 for HEK293T cells to EC50 for antiviral activity against Influenza A virus A/WSN/33(H1N1) infected in human HEK293T cells; type: toxicity, cell-based; details: read-out: Ratio CC50/EC50
[4] = Safety index, ratio of CC50 for human HEp-2 cells to EC50 for GFP-fused wild-type RSV subgroup A long infected in human HEp-2 cells; type: toxicity, cell-based; details: read-out: Ratio CC50/EC50
Influenza A virus [5] = test: Antiviral activity against Influenza A virus A/WSN/33(H1N1) infected in human HEK293T cells assessed as inhibition of viral replication at 10 uM measured after 24 hrs by Gaussia luciferase reporter gene method relative to control; type: functional; details: A/WSN/1933(H1N1), HEK-293T
Influenza A virus [6] = test: Antiviral activity against Influenza A virus A/WSN/33(H1N1) infected in human HEK293T cells measured after 24 hrs by Gaussia luciferase reporter gene method; type: functional, organism-based; details: A/WSN/1933(H1N1); for EC50: HEK-293T
Outline: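 HEK293T cells carrying a Gaussia luciferase reporter that is activated by IAV, infected with A/WSN/33 (H1N1) for 1 h at room temperature, then cultured 24 h at 37 °C with serially diluted compound. Supernatant Gluc read with coelenterazine-h (16.7 μM in PBS) as 0.5-s photon counts. Normalized to control set as 100%; ribavirin positive control; three experiments.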

Influenza A virus [7] = test: Antiviral activity against Influenza A virus A/WSN/33(H1N1) infected in MDCK cells measured after 24 hrs by Gaussia luciferase reporter gene method; type: functional, organism-based; details: A/WSN/1933(H1N1)
Outline: (§2)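 MDCK cells infected with IAV A/WSN/33 (H1N1) or H3N2 for 1 h at room temperature, then cultured in fresh DMEM with serially diluted compound for 24 h at 37 °C. Gluc activity in the medium read with coelenterazine-h (16.7 μM in PBS). Normalized to control set as 100%; ribavirin positive control; mean ± SD of three experiments.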

[8] = Cytotoxicity against human HEp-2 cells assessed as reduction in cell viability measured after 48 hrs by MTS assay; type: cell-based
Outline: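 HEp-2 cells plated; after 24 h, compound added and cells incubated 48 h. MTS (2 mg/ml) then added for 3 h at 37 °C in 5% CO2 and absorbance read at 490 nm. Untreated control set as 100%.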

Influenza A virus [9] = test: Antiviral activity against Influenza A virus A/WSN/33(H1N1) infected in HEK293T cells assessed as inhibition of viral replication at 20 uM pretreated for 2 hrs followed by viral infection and measured after 24 hrs by Gaussia luciferase reporter gene method relative to control; type: functional; details: A/WSN/1933(H1N1), HEK-293T, time 26 hrs; outline: as §1
Influenza A virus [10] = test: Antiviral activity against Influenza A virus A/WSN/33(H1N1) infected in HEK293T cells assessed as inhibition of viral replication at 20 uM measured after 24 hrs by Gaussia luciferase reporter gene method relative to control; type: functional; details: A/WSN/1933(H1N1), HEK-293T; outline: as §1
Influenza A virus [11] = test: Antiviral activity against Influenza A virus A/WSN/33(H1N1) infected in HEK293T cells co-transfected with NP/PA/PB1/PB2 complex assessed as inhibition of viral replication after 24 hrs by mini-genome replicon system based luciferase assay; type: functional, organism-based; details: A/WSN/1933(H1N1); for EC50: HEK-293T
Outline: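 Minigenome assay: vRNA transcription read as luciferase activity 24 h after transfection. Normalized to control set as 100%. Mean ± SD of three independent experiments.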

[12] = tested on: Respiratory syncytial virus; test: Antiviral activity against GFP-fused wild-type RSV subgroup A Long infected in human HEp-2 cells measured 24 to 72 hrs post infection by fluorescence assay; type: functional, cell-based
Outline: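 HEp-2 cells plated, then after 24 h infected with RSV-mGFP using 3-fold serially diluted inocula starting from 3 × 10^4 pfu/well. Compounds came from a 100 mM DMSO stock, diluted as indicated. RFU read at 479/517 nm at 24, 48 and 72 h post-infection, with non-infected cells as background. Mean ± SD of at least three experiments.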

[13] = Cytotoxicity against HEK293T cells assessed as reduction in cell viability measured after 48 hrs by CCK8 assay; type: cell-based, HEK-293T; details: human
Outline: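 293T cells treated for 48 h with six compound concentrations from 12.5 to 200 μM, with DMSO-only cells as control. CCK-8 then added for 1 h at 37 °C and OD read at 450 nm. Mean ± SD of three experiments.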

[14] = Antiviral activity against H3N2 infected in MDCK cells measured after 24 hrs by Gaussia luciferase reporter gene method; type: functional, cell-based, H3N2 subtype; details: Influenza A virus; outline: as §2
[15] = Cytotoxicity against human HEp-2 cells assessed as cell viability at 50 uM measured after 48 hrs by MTS assay relative to control; type: cell-based; details: read-out: Activity
[16] = tested on: Respiratory syncytial virus; test: Antiviral activity against GFP-fused wild-type RSV subgroup A Long infected in human HEp-2 cells at 50 uM measured 24 to 72 hrs post infection by fluorescence assay relative to control; type: functional; details: time 24-72 hrs
[17] = tested on: Respiratory syncytial virus; test: Antiviral activity against GFP-fused wild-type RSV subgroup A Long infected in human HEp-2 cells assessed as relative fluorescence intensity at 20 uM pretreated for 1 hr followed by viral infection measured 24 to 72 hrs post infection by fluorescence assay; type: functional, Respiratory syncytial virus type A; details: time 24-73 hrs
Outline: (§3)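 HEp-2 cells exposed to compound at 20 μM 1 h before RSV-mGFP infection (−1 h). GFP fluorescence read at 479/517 nm at 24, 48 and 72 h post-infection. Signal normalized to the DMSO control, set as 1; ribavirin was the positive control. Mean ± SD, three independent experiments.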

[18] = tested on: Respiratory syncytial virus; test: Antiviral activity against GFP-fused wild-type RSV subgroup A Long infected in human HEp-2 cells assessed as reduction in viral infection at 20 uM measured 24 to 72 hrs post infection by fluorescence assay relative to control; type: functional, Respiratory syncytial virus type A; set-up: scale not given: the % may be the effect or the level left; details: time 24-72 hrs
Outline: (§4)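 RSV-mGFP infection of HEp-2 cells with compound at 20 μM added at the time of infection (0 h). Fluorescence read at excitation 479 nm and emission 517 nm at 24, 48 and 72 h post-infection. Values normalized to the DMSO control, set as 1; ribavirin was the positive control. Mean ± SD of three independent experiments.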

[19] = tested on: Respiratory syncytial virus; test: Antiviral activity against GFP-fused wild-type RSV subgroup A Long infected in human HEp-2 cells assessed as relative fluorescence intensity at 20 uM measured 24 to 72 hrs post infection by fluorescence assay; type: functional, Respiratory syncytial virus type A; outline: as §4
[20] = tested on: Respiratory syncytial virus; test: Antiviral activity against GFP-fused wild-type RSV subgroup A Long infected in human HEp-2 cells assessed as reduction in viral infection at 20 uM pretreated for 1 hr followed by viral infection measured 24 to 72 hrs post infection by fluorescence assay relative to control; type: functional, Respiratory syncytial virus type A; set-up: scale not given: the % may be the effect or the level left; details: time 24-73 hrs; outline: as §3

| Compound | RFU (Influenza A virus [1]) | RFU (Influenza A virus [2]) | selectivity ratio [3] | selectivity ratio [4] | inhibition at 10 µM (Influenza A virus [5]) [%] | Activity (Influenza A virus [6]) | EC50 (Influenza A virus [6]) [µM] | EC50 (Influenza A virus [7]) [µM] | CC50 at 48 h [8] [µM] | inhibition at 20 µM (Influenza A virus [9]) [%] | inhibition at 20 µM (Influenza A virus [10]) [%] | inhibition (Influenza A virus [11]) | EC50 (Influenza A virus [11]) [µM] | Activity [12] | EC50 [12] [µM] | CC50 at 48 h [13] [µM] | EC50 [14] [µM] | viability at 48 h, 50 µM [15] [%] | inhibition at 50 µM [16] [%] | RFU [17] | also measured |
| --- | --- | --- | --- | --- | --- | --- | --- | --- | --- | --- | --- | --- | --- | --- | --- | --- | --- | --- | --- | --- | --- |
| CCOc1ccccc1NC(=O)CSc1c[nH]c2cc(Cl)ccc12 | 0.14 | 0.22 | > 65.4 | 5.36 | > 85 | Dose-dependent effect | 1.53 | 2.42 | 29.9 | 99.7 | 99.7 | Dose-dependent effect | 1.98 | Dose-dependent effect | 5.58 | > 100 | 1.58 | – | – | – | – |
| CCOc1ccccc1NC(=O)CSc1c[nH]c2c(Br)c(OC)ccc12 | 0.14 | 0.28 | > 52.6 | 3.3 | > 85 | Dose-dependent effect | 1.9 | 3.25 | 9.65 | 99.7 | 99.7 | Dose-dependent effect | 3.89 | Dose-dependent effect | 2.92 | > 100 | 1.5 | – | – | – | – |
| O=C(CSc1c[nH]c2ccccc12)Nc1ccc(Cl)c(Cl)c1 | – | – | – | 1.15 | – | – | – | – | 37.5 | – | – | – | – | – | 32.7 | – | – | 81.8 | 77.1 | – | – |
| NC(=O)c1ncn([C@@H]2O[C@H](CO)[C@@H](O)[C@H]2O)n1 [RIBAVIRIN] | 0.67 | – | > 3.99 | 17.3 | – | – | 25.1 | 16 | 274 | – | – | – | – | – | 15.8 | > 100 | 20.5 | – | – | 0.04 | – |
| CCOc1ccccc1NC(=O)CSc1c[nH]c2ccc(OC)cc12 | – | – | > 79.4 | 379 | > 85 | Dose-dependent effect | 1.27 | – | 1830 | – | – | – | – | Dose-dependent effect | 4.82 | > 100 | – | – | – | 0.06 | Activity [18]: 99.89%; RFU [19]: 0.11; Activity [20]: 99.4% |
| CCOc1ccccc1NC(=O)CSc1c[nH]c2ccccc12 | – | – | – | 1.76 | – | – | – | – | 20.7 | – | – | – | – | – | 11.8 | – | – | 65.2 | 83.2 | – | – |
